Reference: ChEMBL document CHEMBL3124807 (Eur J Med Chem, 2014)

What was measured:
[1] = molecular target: T1, Prostaglandin G/H synthase 2 (Homo sapiens, UniProt P35354); assay: Inhibition of human recombinant COX2 using arachidonic acid as substrate incubated for 10 mins prior to substrate addition measured after 2 mins by enzyme immunoassay
T1 sequence (P35354 whole entry): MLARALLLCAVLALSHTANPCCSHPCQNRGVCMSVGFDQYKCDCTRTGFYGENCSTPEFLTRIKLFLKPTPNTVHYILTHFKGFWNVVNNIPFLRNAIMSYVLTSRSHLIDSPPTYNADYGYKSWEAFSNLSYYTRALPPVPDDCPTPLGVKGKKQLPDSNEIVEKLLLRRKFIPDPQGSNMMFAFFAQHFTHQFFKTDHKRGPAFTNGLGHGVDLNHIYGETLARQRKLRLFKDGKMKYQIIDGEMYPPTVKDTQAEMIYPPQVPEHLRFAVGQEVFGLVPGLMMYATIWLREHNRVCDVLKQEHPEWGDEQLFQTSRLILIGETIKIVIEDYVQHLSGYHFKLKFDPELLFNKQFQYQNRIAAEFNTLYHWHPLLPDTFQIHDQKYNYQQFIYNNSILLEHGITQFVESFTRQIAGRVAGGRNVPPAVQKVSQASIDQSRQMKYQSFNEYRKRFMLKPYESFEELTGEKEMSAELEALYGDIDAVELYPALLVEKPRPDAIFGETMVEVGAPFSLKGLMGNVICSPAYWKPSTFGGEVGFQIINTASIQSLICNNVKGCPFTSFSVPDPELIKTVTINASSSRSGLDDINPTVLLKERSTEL

[2] = Selectivity index, ratio of IC50 for ovine COX1 to IC50 for human recombinant COX2
In short: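 IC50 (COX-1)/IC50 (COX-2). Both IC50 values come from the EIA described above, run with ovine COX-1 or human recombinant COX-2 under the same buffer, preincubation, arachidonic acid and duplicate conditions.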

Rattus norvegicus [3] = assay: Antiinflammatory activity in Wistar albino rat assessed as inhibition of formalin-induced paw edema at 50 mg/kg, po administered 1 hr prior to formalin challenge measured after 2 hrs relative to control; type: functional
In short: (§1)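 Adult male Wistar albino rats (120–150 g), five per group. Dosed orally at 50 mg/kg in 10% aqueous DMSO (v/v) 1 h before 0.1 ml of 2.5% formalin was injected subcutaneously into the right hind paw; vehicle-only control group. Paw thickness was measured by Vernier caliper at 0 h and at 30 min, 1, 2 and 3 h. Edema inhibition % = (Vc − Vt)/Vc × 100; means of five ± S.E.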

Rattus norvegicus [4] = assay: Antiinflammatory activity in Wistar albino rat assessed as inhibition of formalin-induced paw edema at 50 mg/kg, po administered 1 hr prior to formalin challenge measured after 1 hr relative to control; type: functional; in short: as §1
[5] = molecular target: T2, Prostaglandin G/H synthase 1 (Ovis aries, UniProt P05979); assay: Inhibition of ovine COX1 using arachidonic acid as substrate incubated for 10 mins prior to substrate addition measured after 2 mins by enzyme immunoassay
T2 sequence (P05979 whole entry): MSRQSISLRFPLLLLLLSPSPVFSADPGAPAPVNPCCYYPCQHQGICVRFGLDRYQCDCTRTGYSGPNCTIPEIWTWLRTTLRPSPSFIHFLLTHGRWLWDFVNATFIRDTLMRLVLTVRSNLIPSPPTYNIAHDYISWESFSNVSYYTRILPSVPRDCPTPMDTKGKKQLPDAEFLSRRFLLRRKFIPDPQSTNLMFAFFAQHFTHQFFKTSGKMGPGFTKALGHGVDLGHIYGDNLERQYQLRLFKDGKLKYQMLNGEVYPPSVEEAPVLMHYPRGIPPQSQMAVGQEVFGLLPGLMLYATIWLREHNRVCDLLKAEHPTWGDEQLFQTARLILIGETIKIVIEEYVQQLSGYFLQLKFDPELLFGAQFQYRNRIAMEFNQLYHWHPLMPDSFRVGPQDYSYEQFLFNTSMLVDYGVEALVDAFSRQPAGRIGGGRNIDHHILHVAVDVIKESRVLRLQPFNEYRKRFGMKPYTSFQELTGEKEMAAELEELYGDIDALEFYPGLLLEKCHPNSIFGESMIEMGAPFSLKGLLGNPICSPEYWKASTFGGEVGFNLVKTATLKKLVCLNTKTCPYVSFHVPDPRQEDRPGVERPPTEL
In short: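 Ovine COX-1 in 0.1 M Tris-HCl pH 8.0 with 5 mM EDTA, 2 mM phenol and heme. Test concentrations were 0, 0.01, 0.1, 1, 10 and 50 (final volume 1 ml). Preincubated 10 min at 37 °C, then arachidonic acid (100) was added and the reaction was stopped with 1 M HCl after 2 min. PGF2α (from SnCl2 reduction of PGH2) was quantified by competitive EIA at 410 nm. IC50 was taken from the concentration–inhibition curve, duplicates.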

Rattus norvegicus [6] = assay: Ulcerogenic effect in fasted Wistar albino rat at 50 mg/kg, po measured 2 hrs post last dose; type: toxicity, organism-based; parameters: dose 50 mg/kg, route oral; conditions: in vivo
In short: (§2)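 Adult male Wistar albino rats (120–150 g), five per group, fasted 18 h before dosing. Oral doses were given for three successive days (test compounds 50 mg/kg, ibuprofen 25 mg/kg; control 10% aqueous DMSO), with feeding 2 h after dosing. Stomachs were removed 2 h after the last dose, opened along the greater curvature, rinsed with 0.9% NaCl and examined under a 10× lens. Ulcer index followed Robert's method (incidence/10, mean ulcer number, severity score).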

Rattus norvegicus [7] = assay: Antiinflammatory activity in Wistar albino rat assessed as inhibition of formalin-induced paw edema at 50 mg/kg, po administered 1 hr prior to formalin challenge measured after 3 hrs relative to control; type: functional; in short: as §1
Rattus norvegicus [8] = assay: Antiinflammatory activity in Wistar albino rat assessed as inhibition of formalin-induced paw edema at 50 mg/kg, po administered 1 hr prior to formalin challenge measured after 30 mins relative to control; type: functional; in short: as §1
Rattus norvegicus [9] = assay: Ulcerogenic effect in fasted Wistar albino rat assessed as reduction in ulcerogenic potential at 50 mg/kg, po measured 2 hrs post last dose relative to celecoxib; type: toxicity, organism-based; parameters: dose 50 mg/kg, route oral; scale not given: the % may be the effect or the level left; conditions: in vivo
Rattus norvegicus [10] = assay: Ulcerogenic effect in fasted Wistar albino rat at 25 mg/kg, po measured 2 hrs post last dose; type: toxicity, organism-based; parameters: dose 25 mg/kg, route oral; conditions: in vivo; in short: as §2

Row | Compound | IC50 [1] [µM] | Ratio IC50 [2] | IC50 [5] [µM] | inhibition in vivo at 50 mg/kg (Rattus norvegicus [3]) [%] | inhibition in vivo at 50 mg/kg (Rattus norvegicus [4]) [%] | UI (Rattus norvegicus [6]) | inhibition in vivo at 50 mg/kg (Rattus norvegicus [7]) [%] | inhibition in vivo at 50 mg/kg (Rattus norvegicus [8]) [%] | Activity (Rattus norvegicus [9]) [%] | UI (Rattus norvegicus [10])
1 | COc1c(-c2cc(C)nn2-c2ccc(S(N)(=O)=O)cc2)c(O)cc2occc12 | 7.5 | > 6.67 | > 50 | – | – | – | – | – | – | –
2 | COc1c(-c2cc(C(F)(F)F)nn2-c2ccc(S(N)(=O)=O)cc2)c(O)c(OC)c2occc12 | 0.52 | > 96.2 | > 50 | 87.9 | 79 | 11.56 | 91.8 | 72.2 | – | –
3 | CC(C)Cc1ccc(C(C)C(=O)O)cc1 (centres undefined) [IBUPROFEN] | – | – | – | – | – | – | – | – | – | 22.32
4 | Cc1ccc(-c2cc(C(F)(F)F)nn2-c2ccc(S(N)(=O)=O)cc2)cc1 [CELECOXIB] | – | – | – | 100 | 100 | 16.12 | 100 | 94.4 | – | –
5 | COc1cc2occc2c(OC)c1-c1cc(-c2ccccc2)n(-c2ccc(S(N)(=O)=O)cc2)n1 | 35 | > 1.43 | > 50 | – | – | – | – | – | – | –
6 | COc1cc2occc2c(OC)c1-c1cc(-c2ccc(Cl)cc2)n(-c2ccc(S(N)(=O)=O)cc2)n1 | 26 | > 1.93 | > 50 | – | – | – | – | – | – | –
7 | COc1c(-c2cc(C(F)(F)F)nn2-c2ccc(S(N)(=O)=O)cc2)c(O)cc2occc12 | 7 | > 7.14 | > 50 | – | – | – | – | – | – | –

Continued by falling IC50 [1], values first:

Row | IC50 [1] [µM] | Ratio IC50 [2] | IC50 [5] [µM] | Compound | inhibition in vivo at 50 mg/kg (Rattus norvegicus [3]) [%] | inhibition in vivo at 50 mg/kg (Rattus norvegicus [4]) [%] | UI (Rattus norvegicus [6]) | inhibition in vivo at 50 mg/kg (Rattus norvegicus [7]) [%] | inhibition in vivo at 50 mg/kg (Rattus norvegicus [8]) [%] | Activity (Rattus norvegicus [9]) [%] | UI (Rattus norvegicus [10])
8 | 0.46 | > 109 | > 50 | COc1cc2occc2c(OC)c1-c1cc(-c2ccc(F)cc2)n(-c2ccc(S(N)(=O)=O)cc2)n1 | 82.8 | 82.5 | 11.75 | 83.6 | 79.6 | – | –
9 | 0.4 | > 125 | > 50 | COc1c(-c2cc(-c3cccnc3)nn2-c2ccc(S(N)(=O)=O)cc2)c(O)cc2occc12 | 100 | 96.2 | 13.82 | 100 | 90.1 | – | –
10 | 0.36 | > 139 | > 50 | COc1c(-c2cc(-c3cccnc3)nn2-c2ccc(S(N)(=O)=O)cc2)c(O)c(OC)c2occc12 | 100 | 96.5 | 10.5 | 100 | 90.7 | 40 | –
11 | 0.34 | > 147 | > 50 | COc1cc2occc2c(OC)c1-c1cc(-c2ccc(C(F)(F)F)cc2)n(-c2ccc(S(N)(=O)=O)cc2)n1 | 94.8 | 77.2 | 10.5 | 91.8 | 66.7 | – | –
